Test results from ChEMBL document CHEMBL1142301, “2'-deoxy cyclic adenosine 5'-diphosphate ribose derivatives: importance of the 2'-hydroxyl motif for the antagonistic activity of 8-substituted cADPR derivatives” (J Med Chem, 2008).
Active and inactive are the calls of the source. The calls are words filed in the database; no cut-off is given here.

Legend:
[1] = (§1) Antagonist activity at human cADPR receptor in Jurkat T cells assessed as inhibition of cyclic ADP-ribose-induced calcium release; format: functional, cell-based
Outline: (§2)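 Jurkat T cells were saponin-permeabilized, resealed 2 h on ice and reloaded with Ca2+ via ATP and a creatine phosphate/creatine kinase regenerating system, in pH 7.2 KCl/HEPES intracellular buffer. Analogue inhibition of Ca2+ release evoked by 30 µM cADPR was followed by fura2 ratio (340/380 nm ex, 495 nm em), calibrated per run. IC50 values were taken from concentration–response curves.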

Jurkat [2] = assay: Antagonist activity at human cADPR receptor in Jurkat T cells assessed as inhibition of inositol-1,4,5-triphosphate-induced calcium release; format: functional, cell-based
Outline: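 Permeabilized, store-reloaded Jurkat T cells in pH 7.2 intracellular buffer with fura2 free acid (ex 340/380 nm, em 495 nm). Analogues were tested at 100 µM against Ca2+ release triggered by 4 µM InsP3.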

Jurkat [3] = assay: Agonist activity at human cADPR receptor in Jurkat T cells assessed as stimulation of calcium release at 100 uM; format: functional, cell-based
Outline: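 Saponin-permeabilized Jurkat T cells in intracellular buffer (20 mM HEPES, 110 mM KCl, 2 mM MgCl2, 5 mM KH2PO4, 10 mM NaCl, pH 7.2) with no extracellular Ca2+. Cells were kept on ice 2 h to reseal stores, then reloaded with ATP plus creatine phosphate/creatine kinase. Compound was added once stores were refilled. Ca2+ read by fura2 free acid (ex 340/380, em 495 nm), calibrated with CaCl2 and EGTA/Tris.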

[4] = (§3) Agonist activity at human cADPR receptor in sea urchin egg homogenates assessed as stimulation of calcium release; format: functional, tissue-based, Lytechinus pictus
Outline: (§4)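 Lytechinus pictus eggs were spawned by intracoelomic 0.5 M KCl, dejellied and washed. Eggs were homogenized in 250 mM K gluconate, 250 mM N-methylglucamine, 20 mM HEPES, 1 mM MgCl2, pH 7.2, with 1 mM ATP, creatine kinase, phosphocreatine and protease inhibitors. Ca2+ read with 3 µM fluo-3 at 17 °C (ex 506, em 526 nm) in stirred homogenate. EC50/IC50 values come from concentration–response curves.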

[5] = Antagonist activity at cADPR receptor in sea urchin egg homogenates assessed as inhibition of calcium release; format: functional, tissue-based, Lytechinus pictus; outline: as §4
Jurkat [6] = assay: Agonist activity at human cADPR receptor in Jurkat T cells assessed as stimulation of calcium release at 100 uM
Jurkat [7] = assay: as §1; format: functional, cell-based; outline: as §2
Lytechinus pictus [8] = assay: as §3; format: functional, tissue-based; outline: as §4
Lytechinus pictus [9] = assay: Agonist activity at human cADPR receptor in intact sea urchin egg assessed as stimulation of calcium release; format: functional
Outline: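 Intact Lytechinus pictus eggs were microinjected with rhod dextran (~10 µM intracellular), then exposed to 100 or 400 µM analogue in the bath. Ca2+ was imaged by confocal microscopy (ex 543 nm, em >560 nm).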

| SMILES | IC50 [1] [µM] | Activity (Jurkat [2]) | Activity (Jurkat [3]) | also measured |
| --- | --- | --- | --- | --- |
| Nc1nc2c(N)[n+]3cnc2n1[C@@H]1O[C@H](COP(=O)(O)OP(=O)([O-])OC[C@H]2O[C@@H]3[C@H](O)[C@@H]2O)[C@@H](O)[C@H]1O | 0.2 | inactive | Active | EC50 [4]: 89 µM; IC50 [5]: 0.105 µM; Activity (Jurkat [6]): Active |
| Nc1nc2c(N)[n+]3cnc2n1[C@H]1C[C@H](O)[C@@H](COP(=O)(O)OP(=O)([O-])OC[C@H]2O[C@@H]3[C@H](O)[C@@H]2O)O1 | 6 | inactive | Active | EC50 [4]: > 89 µM; IC50 [5]: 0.22 µM |
| Nc1c2nc(Br)n3c2nc[n+]1[C@@H]1O[C@H](COP(=O)([O-])OP(=O)(O)OC[C@H]2O[C@@H]3[C@H](O)[C@@H]2O)[C@@H](O)[C@H]1O | 10 | inactive | Active | – |
| Nc1c2ccn3c2nc[n+]1[C@@H]1O[C@H](COP(=O)([O-])OP(=O)(O)OC[C@H]2O[C@@H]3C[C@@H]2O)[C@@H](O)[C@H]1O | – | – | Active | Activity (Jurkat [7]): inactive |
| Nc1c2ncn3c2nc[n+]1[C@@H]1O[C@H](COP(=O)([O-])OP(=O)(O)OC[C@H]2O[C@@H]3[C@H](O)[C@@H]2O)[C@@H](O)[C@H]1O | – | inactive | Active | – |
| Nc1c2nc(-c3ccccc3)n3c2nc[n+]1[C@@H]1O[C@H](COP(=O)([O-])OP(=O)(O)OC[C@H]2O[C@@H]3[C@H](O)[C@@H]2O)[C@@H](O)[C@H]1O | – | – | Active | – |
| COc1nc2c(N)[n+]3cnc2n1[C@H]1C[C@H](O)[C@@H](COP(=O)(O)OP(=O)([O-])OC[C@H]2O[C@@H]3[C@H](O)[C@@H]2O)O1 | 8 | inactive | Active | – |
| Nc1c2nc(-c3ccccc3)n3c2nc[n+]1[C@@H]1O[C@H](COP(=O)([O-])OP(=O)(O)OC[C@H]2O[C@@H]3C[C@@H]2O)[C@@H](O)[C@H]1O | – | – | Active | – |
| Nc1c2nc(Br)n3c2nc[n+]1[C@@H]1O[C@H](COP(=O)([O-])OP(=O)(O)OC[C@H]2O[C@@H]3C[C@@H]2O)[C@@H](O)[C@H]1O | – | – | Active | Activity (Lytechinus pictus [8]): Active; Activity (Lytechinus pictus [9]): Active |
